A1 apoptosis 2: blocks A1, raising caspase activity. AID 2465. caspase activation, % (concentration not given with the values). MEF A1-2A-BIM cells, caspase-Glo luminescence, 3 h; percent of clofoctol response, DMSO zero. 24,000 tested, under 10 active; in the data active = caspase activation above about 5.9%; inconclusive = no clear call, values can overlap the other calls; inactive = below about 2.2%
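Material: mouse embryonic fibroblasts co-expressing A1 and BIM (A1-2A-BIM), primed for A1 dependence / Quantity: 2500 cells/well / Buffer or medium: RPMI-1640 growth medium with 10% FBS / Doses: 50 nL compound per well, pinned / Schedule: 3 h compound exposure at 37 °C / Signal: Caspase-Glo luminescence (DEVD substrate) / Measure: Caspase-3/7 activation, seen as rise in luminescence signal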
INS-1E rescue: rescue of cytokine-induced death in INS-1E beta cells. AID 488910. protection from cytokine-induced ATP loss, % at 10 µM. hit rate 0.1% among 20,000. INS-1E cytokine-induced death, ATP luminescence, 48 h; normalised: neutral wells 0, positive control 100;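 active = mean replicate protection from cytokine-induced ATP loss at least 50% and at least 75% of replicates each reaching 50%; inconclusive = meets only one of the two criteria, mean or replicate share; inactive = fails both the mean and replicate share criteria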
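Material: INS-1E rat cells; Quantity: 8000 cells/well; Buffer or medium: phenol-red-free RPMI with 5% fetal bovine serum; Probe or stimulus: cytokine cocktail of IFN-γ, TNF-α and IL-1β; Compound dosing: single test concentration per compound, delivered by pin transfer; Incubation: 48 h co-treatment, 10 min post-lysis read; Signal: CellTiter-Glo luminescence.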
T cruzi HTS: intracellular Trypanosoma cruzi inhibition | activity score (inhibition), % at 5.01 µM | intracellular Trypanosoma cruzi in host cells, plate reader | hit rate 4.9% among 22,000; in the data active = activity score above about 55%; inconclusive = no clear call, values can overlap the other calls;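 note: parasites and compound incubated about four days before reading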
Each line names hits and unclear results; the compound was inactive in the other large screens. The entries come from a sample that favours hits as a whole.

C[C@H](CO)N1C[C@H](C)[C@@H](CN(C)Cc2ccc(-c3ccccc3)cc2)OCc2cnnn2CCCC1=O	T cruzi HTS 65.4 (no result: A1 apoptosis 2, INS-1E rescue)
Cc1ccc(S(=O)(=O)Nc2ccc3c(c2)CC(=O)N([C@@H](C)CO)C[C@H](C)[C@@H](CN(C)Cc2ccc(Cl)c(Cl)c2)O3)cc1	T cruzi HTS 75
COC(=O)C(CC#Cc1ccc2c(c1)[C@]1(C(=O)N2)[C@H](C(=O)NC[C@H](O)c2ccccc2)[C@H]2C(=O)O[C@H](c3ccccc3)[C@H](c3ccccc3)N2[C@@H]1c1ccc(O)cc1)C(=O)OC	none (no result: INS-1E rescue, T cruzi HTS)
COc1ccc(S(=O)(=O)Nc2ccc3c(c2)C(=O)N([C@H](C)CO)C[C@H](C)[C@H](CN(C)C(=O)Nc2ccc(C(F)(F)F)cc2)OCCCC[C@@H](C)O3)cc1	T cruzi HTS 65
C[C@H]1CN([C@@H](C)CO)C(=O)c2cc(NC(=O)Nc3ccc(C(F)(F)F)cc3)ccc2O[C@H]1CN(C)Cc1ccc(-c2ccccc2)cc1	T cruzi HTS 58.0 (no result: A1 apoptosis 2)
O=C(N/N=C/c1cccnc1)c1ccccn1	none (no result: INS-1E rescue, T cruzi HTS)
C[C@H](CO)N1C[C@H](C)[C@H](CN(C)Cc2ccc3c(c2)OCO3)Oc2ncc(-c3ccc(F)cc3)cc2C1=O	none (no result: INS-1E rescue)
C[C@H]1CN([C@@H](C)CO)C(=O)c2cc(NS(=O)(=O)c3ccccc3)ccc2O[C@@H]1CN(C)Cc1ccc(Cl)c(Cl)c1	T cruzi HTS 62 (no result: A1 apoptosis 2)
C[C@@H]1CN([C@@H](C)CO)C(=O)c2cccc(NC(=O)c3ccncc3)c2O[C@H]1CN(C)C(=O)Nc1ccccc1	none
C[C@H](CO)N1C[C@H](C)[C@H](CN(C)Cc2ccc(C(=O)Nc3ccccc3N)cc2)Oc2c(NC(=O)Nc3ccc4c(c3)OCO4)cccc2C1=O	none
O=C(N1CCCCC1)[C@@]1(Cc2ccccc2)N=C(c2ccc(OCCCO)cc2)O[C@H]1c1ccccc1	none (no result: INS-1E rescue, T cruzi HTS)
C[C@@H]1CN([C@@H](C)CO)C(=O)Cc2cc(NS(=O)(=O)c3ccc(F)cc3)ccc2O[C@@H]1CN(C)S(=O)(=O)c1ccc(Cl)cc1	T cruzi HTS 65 (no result: A1 apoptosis 2)
C[C@H](CO)N1C[C@H](C)[C@H](CN(C)S(=O)(=O)c2ccc(F)cc2)Oc2ncc(C#Cc3ccc(F)cc3)cc2C1=O	T cruzi HTS 66 (no result: INS-1E rescue)
C=CCNC(=O)[C@@H]1[C@H]2C(=O)O[C@H](c3ccccc3)[C@H](c3ccccc3)N2[C@H](c2ccccc2OCCO)[C@@]12C(=O)Nc1ccc(C#CC3(O)CCCCCC3)cc12	none (no result: INS-1E rescue, T cruzi HTS)
C[C@H](CO)N1C[C@H](C)[C@H](CN(C)S(C)(=O)=O)Oc2ccc(NS(C)(=O)=O)cc2C1=O	none
COc1ccc(S(=O)(=O)N(C)C[C@@H]2Oc3ncc(-c4cc5ccccc5o4)cc3C(=O)N([C@H](C)CO)C[C@@H]2C)cc1	none
C[C@@H]1CN([C@H](C)CO)C(=O)Cc2cc(NC(=O)C3CCCCC3)ccc2O[C@H]1CN(C)Cc1ccc(Oc2ccccc2)cc1	T cruzi HTS 76 (no result: A1 apoptosis 2)
Cc1noc(C)c1S(=O)(=O)Nc1ccc2c(c1)CC(=O)N([C@@H](C)CO)C[C@H](C)[C@@H](CN(C)Cc1ccccc1)O2	none
O=C(NCc1ccccc1)C1=C[C@@H](c2cccs2)C[C@@H](OCCCCO)O1	none (no result: INS-1E rescue, T cruzi HTS)
C[C@H](CO)N1C[C@H](C)[C@H](CN(C)S(=O)(=O)c2ccc(F)cc2)Oc2ncc(-c3cc4ccccc4o3)cc2C1=O	none (no result: A1 apoptosis 2, INS-1E rescue)
C[C@H](CO)N1C[C@H](C)[C@H](CN(C)C(=O)Nc2ccccc2)Oc2c(NC(=O)c3ccncc3)cccc2C1=O	T cruzi HTS 78
O=S(=O)(NCCCO)c1ccc(Br)cc1	none (no result: INS-1E rescue, T cruzi HTS)
C[C@@H]1CN([C@H](C)CO)C(=O)c2cc(NS(C)(=O)=O)ccc2O[C@H]1CN(C)Cc1ccc(Oc2ccccc2)cc1	none
COc1ccc(S(=O)(=O)Nc2ccc3c(c2)CC(=O)N([C@H](C)CO)C[C@@H](C)[C@@H](CN(C)Cc2ccccc2)O3)cc1	T cruzi HTS 63
COc1ccc(NC(=O)Nc2cccc3c2O[C@H](CN(C)Cc2ccc(Cl)c(Cl)c2)[C@H](C)CN([C@H](C)CO)C3=O)cc1	none (no result: A1 apoptosis 2)
C[C@@H]1CN([C@H](C)CO)C(=O)CCCn2nncc2CO[C@H]1CN(C)Cc1ccc(-c2ccccc2)cc1	none (no result: A1 apoptosis 2)
Cc1ccc(S(=O)(=O)Nc2ccc3c(c2)C(=O)N([C@@H](C)CO)C[C@@H](C)[C@@H](CN(C)C(=O)Nc2ccc(C(F)(F)F)cc2)O3)cc1	T cruzi HTS 68
COc1cccc(S(=O)(=O)N(C)C[C@@H]2Oc3ncc(C#Cc4ccccc4)cc3C(=O)N([C@H](C)CO)C[C@@H]2C)c1	T cruzi HTS 62 (no result: INS-1E rescue)
C[C@@H]1CN([C@@H](C)CO)C(=O)c2cccc(NC(=O)c3ccncc3)c2O[C@@H]1CN(C)Cc1ccc(C(=O)O)cc1	none
C[C@H](CO)N1C[C@H](C)[C@@H](CN(C)Cc2ccc(C(=O)Nc3ccccc3N)cc2)Oc2ccc(NC(=O)Nc3ccc(F)cc3)cc2C1=O	none (no result: A1 apoptosis 2)
C[C@@H]1CN([C@H](C)CO)C(=O)c2cccc(NS(=O)(=O)c3ccc(F)cc3)c2O[C@@H]1CN(C)C(=O)NC1CCCCC1	none
COC(=O)CCCCCCC(=O)N/N=C/c1cccc(O)c1O	none
C[C@H](CO)N1C[C@H](C)[C@H](CN(C)Cc2cccc(C(F)(F)F)c2)Oc2ncc(-c3ccccc3)cc2C1=O	none (no result: A1 apoptosis 2, INS-1E rescue)
C[C@@H]1CN([C@@H](C)CO)C(=O)Cc2cc(NC(=O)Nc3cccc4ccccc34)ccc2O[C@H]1CN(C)Cc1ccccc1	none (no result: INS-1E rescue, T cruzi HTS)
O=C(N/N=C/c1c[nH]c2ccccc12)c1ccccn1	none
Cc1noc(C)c1NC(=O)Nc1ccc2c(c1)C(=O)N([C@H](C)CO)C[C@H](C)[C@@H](CN(C)C(=O)NC1CCCCC1)OCCCC[C@H](C)O2	none (no result: INS-1E rescue, T cruzi HTS)
C[C@H]1CN([C@@H](C)CO)C(=O)c2cc(NS(=O)(=O)c3ccc(Cl)cc3)ccc2O[C@@H]1CN(C)Cc1ccc(Cl)c(Cl)c1	none
C[C@@H]1CN([C@H](C)CO)C(=O)c2cc(NS(=O)(=O)c3ccccc3)ccc2O[C@@H]1CN(C)Cc1ccc(Cl)c(Cl)c1	none (no result: A1 apoptosis 2)
C[C@@H]1CN([C@@H](C)CO)C(=O)c2cccc(NC(=O)Nc3ccccc3)c2O[C@H]1CN(C)Cc1ccc(Cl)c(Cl)c1	T cruzi HTS 59 (no result: A1 apoptosis 2)
O=C(N/N=C/c1cc(Br)cc([N+](=O)[O-])c1O)c1ccccn1	none
C[C@@H]1CN([C@H](C)CO)C(=O)c2cccc(NC(=O)c3ccncc3)c2O[C@@H]1CN(C)Cc1ccc(C(=O)O)cc1	none
Cn1cc(/C=N/NC(=O)c2ccccn2)c2ccccc21	none
Cc1ccc(S(=O)(=O)N(C)C[C@@H]2Oc3ncc(-c4cccc(C(F)(F)F)c4)cc3C(=O)N([C@H](C)CO)C[C@@H]2C)cc1	T cruzi HTS 61 (no result: INS-1E rescue)
O=C(CCCCCCC(=O)Nc1ccccc1O)N/N=C/c1cc(Cl)cc(Cl)c1O	none
C[C@H](CO)N1C[C@H](C)[C@H](CN(C)Cc2cccc(C(F)(F)F)c2)Oc2ncc(-c3cc4ccccc4o3)cc2C1=O	T cruzi HTS 90.2 (no result: A1 apoptosis 2, INS-1E rescue)
COc1ccc(/C=N/NC(=O)c2ccccn2)cc1	none
C[C@H](CO)N1C[C@H](C)[C@H](CN(C)S(=O)(=O)c2ccccc2)Oc2ncc(C#Cc3cccc(F)c3)cc2C1=O	none (no result: INS-1E rescue)
